From ChEMBL document CHEMBL1145772, “Antiinflammatory, gastrosparing, and antiplatelet properties of new NO-donor esters of aspirin” (J Med Chem, 2003) come the findings set out here.

Data set [1] in a line: Percent unaltered compound in human serum after 1 min of incubation. The class given is ADME. The note with it: read-out: Unaltered compound. The gist of the method: (§1)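 Compound is incubated in human serum at 37 °C for 1 min or 1 h. Samples are then deproteinized with acetonitrile containing 0.1% TFA and centrifuged at 9600g for 10 min. The remaining intact compound is quantified by reversed-phase HPLC on an RP-18 column at 40 °C, using a 25–80% acetonitrile/0.1% TFA gradient, with UV detection at 224 nm.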

Data set [2] can be described thus: NO release in the presence of 1:5 molar excess of L-cysteine, value expressed as % mol/mol of NO2-. The gist of the method: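 Compound is dissolved in pH 7.4 buffered water/methanol and incubated for 1 h at 37 °C with a 1:5 molar excess of L-cysteine (5 × 10^-4 M). Griess reagent is added, and absorbance at 540 nm is read after 10 min at room temperature. Nitrite is reported as % mol/mol, mean ± SEM.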

Data set [3] is described as follows: Percent unaltered compound in human serum after 1 hr of incubation. Type of data set: ADME. The note with it: read-out: Unaltered compound. A digest of the protocol:
as §1

Data set [4] is filed under the species Homo sapiens. As to the kind of experiment: Inhibition of collagen-induced human platelet rich plasma aggregation at 50 uM concentration. The class given is functional. The gist of the method:
(§2)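 Human platelet-rich plasma is prepared from citrated venous blood of drug-free healthy volunteers (at least 2 weeks) by spinning at 200g for 20 min. Compound is added 10 min before the agonist, either ADP or collagen at […]. Light-transmission aggregation is recorded under stirring at 1000 rpm, 37 °C, for 5 min. Inhibition is expressed relative to vehicle (<0.5% DMSO) controls. The top concentration is 50 µM. pIC50 is fitted by nonlinear regression when inhibition exceeds 50%.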

The species entered for data set [5] is Homo sapiens. As to the kind of experiment: Inhibition of ADP-induced human platelet rich plasma aggregation at 50 uM concentration. Type of data set: functional. The gist of the method: as §2
The species entered for data set [6] is Homo sapiens. As to the kind of experiment: Inhibition of collagen-induced human platelet rich plasma aggregation at 50 uM concentration in presence of 100 uM ODQ. Type of data set: functional. A digest of the protocol:
(§3)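 Aggregation of human PRP is triggered by ADP or by collagen at […], and read by light transmission (stirring, 37 °C, 5 min). Compound is given 10 min before the agonist. The NO scavenger oxyhaemoglobin or the sGC inhibitor ODQ (100 µM) is included to probe NO/sGC involvement. The value is % inhibition versus vehicle control at the top tested concentration of 50 µM.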

The species entered for data set [7] is Homo sapiens. As to the kind of experiment: Inhibition of ADP-induced human platelet rich plasma aggregation at 50 uM concentration in presence of 100 uM ODQ. The class given is functional. The gist of the method:
as §3

For data set [8], the species on record is Homo sapiens. As to the kind of experiment: Inhibition of ADP-induced human platelet rich plasma aggregation at 50 uM concentration in presence of 40 uM HbO2. The class given is functional. A digest of the protocol:
as §3

The species entered for data set [9] is Homo sapiens. Briefly: Inhibition of collagen-induced human platelet rich plasma aggregation at 50 uM concentration in presence of 40 uM HbO2. The class given is functional. The gist of the method: as §3
The species entered for data set [10] is Homo sapiens. Briefly: Inhibition of collagen-induced human platelet rich plasma aggregation. Type of data set: functional. The gist of the method:
as §2

Turning to `CC(=O)Oc1ccccc1C(=O)OCc1no[n+]([O-])c1C#N`, in [1], the remaining at 1 min was 0%. Also, the NO release in [2] turned out to be 32.3. In addition, in data set [3], the remaining at 1 h is 0%.
As to `CC(=O)Oc1ccccc1C(=O)OCCCOc1nonc1-c1ccccc1`, in [1], the remaining at 1 min came to 39.3%. Besides, the inhibition at 50 µM in the data set listed under Homo sapiens [4] is 0.7%; in the data set listed under Homo sapiens [5] it was 16.9%. The remaining at 1 h in data set [3] is 3.9%.
As to `CC(=O)Oc1ccccc1C(=O)OCCCOc1no[n+]([O-])c1S(=O)(=O)c1ccccc1`, the remaining at 1 min in data set [1] was 43.7%. The NO release in [2] was determined as 37.1. The remaining at 1 h in data set [3] is 9.3%.
On the same counts, the results for `CC(=O)Oc1ccccc1C(=O)OCCCOc1no[n+]([O-])c1-c1ccccc1` are 38.8%, 0.35 and 3.8%.
As for `CCCOC(=O)c1ccccc1OC(C)=O`, in data set [1], the remaining at 1 min is 0%. In addition, the inhibition at 50 µM in the data set listed under Homo sapiens [4] came to 14.4%; in the data set filed under Homo sapiens [5] it was 18.1%. Moreover, in data set [3], the remaining at 1 h turned out to be 0%.
Turning to `CC(=O)Oc1ccccc1C(=O)OCc1nonc1C(N)=O`, the remaining at 1 min in data set [1] came to 0%. Besides, the inhibition at 50 µM in the data set listed under Homo sapiens [4] is 16.7%; in the data set listed under Homo sapiens [5] it was 7.6%. Also, the remaining at 1 h in [3] stood at 0%.
For `CC(=O)Oc1ccccc1C(=O)OCc1no[n+]([O-])c1C(N)=O`, in [1], the remaining at 1 min was 0%. The Inhibition in the data set listed under Homo sapiens [6] was 18.5%; in the data set filed under Homo sapiens [7], 22.6%; in the data set filed under Homo sapiens [8] it was 28.6%; in the data set listed under Homo sapiens [9], 14.4%. Further, the NO release in data set [2] came to 3.8. Besides, the remaining at 1 h in data set [3] came out at 0%.
For `CC(=O)Oc1ccccc1C(=O)OCc1nonc1C#N`, in data set [1], the remaining at 1 min turned out to be 0%. In addition, the inhibition at 50 µM in the data set listed under Homo sapiens [4] worked out at 27.9%; in the data set filed under Homo sapiens [5], 14.8%. Further, the remaining at 1 h in [3] was determined as 0%.
Turning to `CC(=O)Oc1ccccc1C(=O)OCc1nonc1C`, the remaining at 1 min in data set [1] was 0%. Further, the figures for the inhibition at 50 µM in the data set filed under Homo sapiens [4] and in the data set listed under Homo sapiens [5] were 1.5% and 23.2%, respectively. In data set [3], the remaining at 1 h turned out to be 0%.
For the molecule `CC(=O)Oc1ccccc1C(=O)OCCCO[N+](=O)[O-]`, the remaining at 1 min in data set [1] was 0%. In data set [2], the NO release is 0.18. In addition, the inhibition at 50 µM in the data set listed under Homo sapiens [4] was 12.3%; in the data set filed under Homo sapiens [5] it was 18.3%. For the same molecule, the remaining at 1 h in [3] worked out at 0%.
Consider `CC(=O)Oc1ccccc1C(=O)OCCCOc1nonc1S(=O)(=O)c1ccccc1`, for which the remaining at 1 min in data set [1] was 47.6%. Moreover, the inhibition at 50 µM in the data set filed under Homo sapiens [4] was found to be 14.8%; in the data set filed under Homo sapiens [5] it was 3.3%. In [3], the remaining at 1 h amounted to 8.1%.
With `CC(=O)Oc1ccccc1C(=O)OCc1no[n+]([O-])c1C`, in data set [1], the remaining at 1 min turned out to be 2.5%. Besides, the NO release in data set [2] came out at 0. Also, the Inhibition in the data set listed under Homo sapiens [10] is reported as 18.6%. Moreover, in [3], the remaining at 1 h is 0%. The same molecule gave an inhibition at 50 µM in the data set filed under Homo sapiens [5] of 17.8%.
